Source: ChEMBL document CHEMBL2069242, “Structure and activity relationship in the (S)-N-chroman-3-ylcarboxamide series of voltage-gated sodium channel blockers” (Bioorg Med Chem Lett, 2012)
≈ marks a conversion by molar mass, not a printed value. Calls of active or inactive are those of the source. No cut-off for these calls is given here.

Tests used:
[1] = molecular target: Sodium channel protein type 9 subunit alpha (Homo sapiens, UniProt Q15858); assay: Inhibition of human NaV1.7 expressed in HEK293 cells by whole-cell voltage clamp assay; format: cell-based
Sequence of Sodium channel protein type 9 subunit alpha (Q15858 whole entry): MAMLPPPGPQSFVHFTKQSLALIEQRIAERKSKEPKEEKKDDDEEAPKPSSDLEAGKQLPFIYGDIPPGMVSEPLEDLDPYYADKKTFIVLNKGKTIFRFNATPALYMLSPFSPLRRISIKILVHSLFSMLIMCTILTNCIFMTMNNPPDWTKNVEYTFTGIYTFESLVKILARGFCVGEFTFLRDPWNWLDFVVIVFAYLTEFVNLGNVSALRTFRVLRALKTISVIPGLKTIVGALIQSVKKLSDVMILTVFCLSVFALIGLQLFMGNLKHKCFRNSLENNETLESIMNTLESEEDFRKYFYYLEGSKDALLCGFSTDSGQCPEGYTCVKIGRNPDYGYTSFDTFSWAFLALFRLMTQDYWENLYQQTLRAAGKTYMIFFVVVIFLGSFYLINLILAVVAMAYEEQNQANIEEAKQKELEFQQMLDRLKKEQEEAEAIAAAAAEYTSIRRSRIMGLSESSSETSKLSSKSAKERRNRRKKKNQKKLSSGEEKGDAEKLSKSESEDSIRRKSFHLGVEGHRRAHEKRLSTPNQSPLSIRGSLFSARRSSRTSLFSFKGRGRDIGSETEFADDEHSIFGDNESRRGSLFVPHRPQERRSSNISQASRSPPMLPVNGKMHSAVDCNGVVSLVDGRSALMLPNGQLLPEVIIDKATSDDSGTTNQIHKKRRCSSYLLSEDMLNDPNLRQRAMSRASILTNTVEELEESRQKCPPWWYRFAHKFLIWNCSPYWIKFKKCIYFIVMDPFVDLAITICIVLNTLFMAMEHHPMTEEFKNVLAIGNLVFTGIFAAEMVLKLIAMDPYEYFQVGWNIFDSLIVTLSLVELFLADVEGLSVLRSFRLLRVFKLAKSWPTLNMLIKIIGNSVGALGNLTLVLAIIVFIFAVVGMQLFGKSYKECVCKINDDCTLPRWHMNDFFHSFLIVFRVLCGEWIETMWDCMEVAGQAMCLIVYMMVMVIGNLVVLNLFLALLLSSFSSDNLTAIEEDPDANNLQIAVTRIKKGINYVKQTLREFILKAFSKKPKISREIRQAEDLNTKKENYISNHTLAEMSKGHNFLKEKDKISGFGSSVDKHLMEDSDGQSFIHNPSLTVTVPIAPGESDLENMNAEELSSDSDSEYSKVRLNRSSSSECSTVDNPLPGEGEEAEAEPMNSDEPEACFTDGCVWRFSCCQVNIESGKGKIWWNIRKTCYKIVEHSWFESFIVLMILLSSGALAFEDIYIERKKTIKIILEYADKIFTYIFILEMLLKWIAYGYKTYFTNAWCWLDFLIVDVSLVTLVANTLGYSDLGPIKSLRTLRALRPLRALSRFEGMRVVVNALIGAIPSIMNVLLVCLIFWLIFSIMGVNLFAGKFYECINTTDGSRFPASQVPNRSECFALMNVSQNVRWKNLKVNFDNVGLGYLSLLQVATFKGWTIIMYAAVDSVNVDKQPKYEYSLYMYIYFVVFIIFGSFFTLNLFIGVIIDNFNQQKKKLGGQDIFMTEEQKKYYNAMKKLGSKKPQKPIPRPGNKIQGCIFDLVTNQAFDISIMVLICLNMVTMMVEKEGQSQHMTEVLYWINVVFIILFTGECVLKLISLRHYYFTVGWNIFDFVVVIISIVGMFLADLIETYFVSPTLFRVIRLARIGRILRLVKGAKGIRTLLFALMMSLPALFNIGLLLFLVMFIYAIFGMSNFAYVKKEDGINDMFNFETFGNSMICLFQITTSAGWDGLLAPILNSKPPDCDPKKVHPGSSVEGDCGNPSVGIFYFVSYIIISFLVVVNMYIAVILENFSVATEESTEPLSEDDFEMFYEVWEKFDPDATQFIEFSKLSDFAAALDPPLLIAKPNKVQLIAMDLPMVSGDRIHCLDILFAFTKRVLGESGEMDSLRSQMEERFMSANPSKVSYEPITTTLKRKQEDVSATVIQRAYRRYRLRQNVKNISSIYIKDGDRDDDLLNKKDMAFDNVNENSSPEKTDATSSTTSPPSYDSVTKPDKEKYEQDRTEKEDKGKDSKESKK
Summary of the method: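 Human NaV1.7 α-subunit stably expressed in HEK293 cells. Currents were recorded by perforated whole-cell automated planar patch clamp (IonWorks Quattro) in D-PBS external solution with 5.5 mM glucose. Cells were held at −65 mV, and a train of eight 30 ms steps to −20 mV at 3 Hz was applied. Half-log serial dilutions were made in DMSO, giving 0.3% DMSO in the recording solution.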

[2] = molecular target: Sodium channel protein type 5 subunit alpha (Homo sapiens, UniProt Q14524); assay: Inhibition of human NaV1.5 expressed in CHO cells by IonWorks assay; format: cell-based
Sequence of Sodium channel protein type 5 subunit alpha (Q14524 whole entry): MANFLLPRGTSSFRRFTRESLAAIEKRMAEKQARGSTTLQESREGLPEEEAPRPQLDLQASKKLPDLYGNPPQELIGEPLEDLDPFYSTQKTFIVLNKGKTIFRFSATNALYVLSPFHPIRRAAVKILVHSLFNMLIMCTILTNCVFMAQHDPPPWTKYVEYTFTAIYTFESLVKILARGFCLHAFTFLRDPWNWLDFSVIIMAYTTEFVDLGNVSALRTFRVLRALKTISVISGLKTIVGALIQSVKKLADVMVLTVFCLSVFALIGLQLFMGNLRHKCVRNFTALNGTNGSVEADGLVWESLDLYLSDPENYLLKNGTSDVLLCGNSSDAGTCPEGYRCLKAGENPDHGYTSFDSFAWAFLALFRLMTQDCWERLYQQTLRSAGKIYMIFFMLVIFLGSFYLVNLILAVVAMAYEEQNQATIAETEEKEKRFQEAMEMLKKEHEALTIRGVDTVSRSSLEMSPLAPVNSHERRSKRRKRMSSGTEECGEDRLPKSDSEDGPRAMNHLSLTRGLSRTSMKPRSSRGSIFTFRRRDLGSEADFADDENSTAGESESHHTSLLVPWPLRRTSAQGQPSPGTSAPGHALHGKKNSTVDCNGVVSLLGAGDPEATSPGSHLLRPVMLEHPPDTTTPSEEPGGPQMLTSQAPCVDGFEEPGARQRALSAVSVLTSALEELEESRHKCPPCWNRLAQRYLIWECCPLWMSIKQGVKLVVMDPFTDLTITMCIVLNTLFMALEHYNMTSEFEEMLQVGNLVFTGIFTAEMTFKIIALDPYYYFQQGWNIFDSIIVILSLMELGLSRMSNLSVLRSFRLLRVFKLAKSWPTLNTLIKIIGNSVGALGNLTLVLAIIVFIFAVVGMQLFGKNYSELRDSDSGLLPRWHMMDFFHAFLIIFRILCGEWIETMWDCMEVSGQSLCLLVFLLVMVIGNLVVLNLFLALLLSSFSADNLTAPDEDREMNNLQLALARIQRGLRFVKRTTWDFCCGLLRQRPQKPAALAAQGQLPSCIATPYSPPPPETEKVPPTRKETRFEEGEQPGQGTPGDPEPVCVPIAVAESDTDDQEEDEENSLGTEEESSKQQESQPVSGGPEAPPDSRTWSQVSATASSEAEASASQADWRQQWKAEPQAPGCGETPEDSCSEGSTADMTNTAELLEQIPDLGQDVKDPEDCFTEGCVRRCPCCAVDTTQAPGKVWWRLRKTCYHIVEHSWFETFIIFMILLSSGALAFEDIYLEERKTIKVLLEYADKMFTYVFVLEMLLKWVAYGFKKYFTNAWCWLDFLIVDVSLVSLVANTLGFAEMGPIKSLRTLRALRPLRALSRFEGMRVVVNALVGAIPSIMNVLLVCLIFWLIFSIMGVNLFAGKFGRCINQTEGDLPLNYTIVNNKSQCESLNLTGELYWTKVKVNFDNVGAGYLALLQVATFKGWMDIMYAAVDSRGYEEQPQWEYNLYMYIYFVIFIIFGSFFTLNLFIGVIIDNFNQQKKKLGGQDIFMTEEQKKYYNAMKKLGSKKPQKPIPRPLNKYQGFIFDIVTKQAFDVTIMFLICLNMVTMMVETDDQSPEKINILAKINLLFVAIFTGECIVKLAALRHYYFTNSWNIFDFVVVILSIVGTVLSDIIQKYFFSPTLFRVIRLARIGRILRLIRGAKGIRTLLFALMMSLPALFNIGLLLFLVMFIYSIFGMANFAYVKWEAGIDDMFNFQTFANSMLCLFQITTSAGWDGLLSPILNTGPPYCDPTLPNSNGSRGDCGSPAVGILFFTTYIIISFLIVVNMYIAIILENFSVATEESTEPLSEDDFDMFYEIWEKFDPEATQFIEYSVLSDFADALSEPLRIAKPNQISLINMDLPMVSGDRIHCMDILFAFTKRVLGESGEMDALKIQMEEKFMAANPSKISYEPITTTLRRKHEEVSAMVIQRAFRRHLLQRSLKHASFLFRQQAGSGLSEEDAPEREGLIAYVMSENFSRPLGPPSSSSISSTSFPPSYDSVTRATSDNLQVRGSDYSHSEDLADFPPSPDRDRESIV

[3] = molecular target: Voltage-gated inwardly rectifying potassium channel KCNH2 (Homo sapiens, UniProt Q12809); assay: Inhibition of human ERG expressed in CHO cells by IonWorks HT assay; format: cell-based
Sequence of Voltage-gated inwardly rectifying potassium channel KCNH2 (Q12809 whole entry): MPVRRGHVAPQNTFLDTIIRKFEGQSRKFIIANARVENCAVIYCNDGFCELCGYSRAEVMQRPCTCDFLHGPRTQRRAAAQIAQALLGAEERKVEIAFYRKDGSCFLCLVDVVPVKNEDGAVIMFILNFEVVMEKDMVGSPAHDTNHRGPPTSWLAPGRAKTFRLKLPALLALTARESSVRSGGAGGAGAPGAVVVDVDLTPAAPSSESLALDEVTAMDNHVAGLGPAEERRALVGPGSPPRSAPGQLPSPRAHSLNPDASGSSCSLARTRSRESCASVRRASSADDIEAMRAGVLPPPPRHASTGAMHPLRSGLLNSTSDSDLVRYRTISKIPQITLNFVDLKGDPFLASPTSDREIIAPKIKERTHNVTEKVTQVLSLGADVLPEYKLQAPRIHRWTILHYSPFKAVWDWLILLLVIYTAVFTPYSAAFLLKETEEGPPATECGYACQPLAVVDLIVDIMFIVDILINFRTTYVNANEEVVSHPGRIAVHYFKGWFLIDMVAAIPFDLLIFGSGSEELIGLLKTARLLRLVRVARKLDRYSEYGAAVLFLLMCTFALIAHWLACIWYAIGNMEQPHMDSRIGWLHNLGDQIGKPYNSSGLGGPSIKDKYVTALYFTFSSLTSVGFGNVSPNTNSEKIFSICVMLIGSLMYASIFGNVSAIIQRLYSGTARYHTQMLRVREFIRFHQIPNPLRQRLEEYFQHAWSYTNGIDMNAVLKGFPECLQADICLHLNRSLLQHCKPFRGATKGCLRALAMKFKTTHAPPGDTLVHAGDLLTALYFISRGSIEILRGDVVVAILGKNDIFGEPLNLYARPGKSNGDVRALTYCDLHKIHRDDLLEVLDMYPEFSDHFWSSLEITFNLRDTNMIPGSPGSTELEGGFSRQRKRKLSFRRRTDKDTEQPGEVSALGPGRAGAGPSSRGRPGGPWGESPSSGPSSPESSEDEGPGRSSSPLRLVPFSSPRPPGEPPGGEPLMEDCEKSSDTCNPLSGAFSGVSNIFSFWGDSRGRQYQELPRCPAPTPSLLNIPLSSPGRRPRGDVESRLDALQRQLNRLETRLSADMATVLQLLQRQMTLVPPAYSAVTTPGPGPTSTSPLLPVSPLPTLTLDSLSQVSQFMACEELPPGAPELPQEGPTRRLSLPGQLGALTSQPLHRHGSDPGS

[4] = Solubility of the compound; format: physicochemical
Liver microsomes [5] = assay: Intrinsic clearance in human liver microsomes assessed per ug of protein; format: ADME, Microsome
Liver microsomes [6] = assay: Intrinsic clearance in rat liver microsomes assessed per ug of protein; format: ADME, Microsome
[7] = molecular target: Serotonin (5-HT) receptor (Homo sapiens) (UniProt P30939+P41595+Q13639+P28222+P46098+P08908+P28221+P28223+P28335+P28566+P34969+P50406+P47898+A5X5Y0+O95264+Q70Z44+Q8WXA8); assay: Activity at 5HT receptor; format: protein assay
Rattus norvegicus [8] = assay: Dose normalized AUC in Sprague-Dawley rat at 3 umol/kg, iv; format: ADME, organism-based; conditions: in vivo
Summary of the method: (§1)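 Rat pharmacokinetics used fasted male Sprague–Dawley rats, three animals per administration route per compound. The intravenous dose was 3 µmol/kg, with a separate oral arm.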

[9] = Volume of distribution at steady state in Sprague-Dawley rat at 3 umol/kg, iv; format: ADME, organism-based; conditions: in vivo, read-out: Vdss; summary of the method: as §1
[10] = Half life in Sprague-Dawley rat at 3 umol/kg, iv; format: ADME, organism-based; conditions: in vivo; summary of the method: as §1
[11] = Clearance in Sprague-Dawley rat at 3 umol/kg, iv; format: ADME, organism-based; conditions: in vivo; summary of the method: as §1
Rattus norvegicus [12] = assay: Dose normalized AUC in Sprague-Dawley rat at 10 umol/kg, po; format: ADME, organism-based; conditions: in vivo; summary of the method: as §1
[13] = Cmax in Sprague-Dawley rat at 10 umol/kg, po; format: ADME, organism-based; design: dose 10 umol/kg, route oral; conditions: in vivo; summary of the method: as §1
[14] = Tmax in Sprague-Dawley rat at 10 umol/kg, po; format: ADME, organism-based; conditions: in vivo; summary of the method: as §1
[15] = Half life in Sprague-Dawley rat at 10 umol/kg, po; format: ADME, organism-based; conditions: in vivo; summary of the method: as §1
[16] = Oral bioavailability in Sprague-Dawley rat at 10 umol/kg; format: ADME, organism-based; conditions: in vivo; summary of the method: as §1
[17] = molecular target: T1, Alpha-2B adrenergic receptor (Homo sapiens) (UniProt P18089); assay: Displacement of [3H]rauwolscine from adrenergic alpha2B receptor at 10 uM
T1 sequence (whole entry): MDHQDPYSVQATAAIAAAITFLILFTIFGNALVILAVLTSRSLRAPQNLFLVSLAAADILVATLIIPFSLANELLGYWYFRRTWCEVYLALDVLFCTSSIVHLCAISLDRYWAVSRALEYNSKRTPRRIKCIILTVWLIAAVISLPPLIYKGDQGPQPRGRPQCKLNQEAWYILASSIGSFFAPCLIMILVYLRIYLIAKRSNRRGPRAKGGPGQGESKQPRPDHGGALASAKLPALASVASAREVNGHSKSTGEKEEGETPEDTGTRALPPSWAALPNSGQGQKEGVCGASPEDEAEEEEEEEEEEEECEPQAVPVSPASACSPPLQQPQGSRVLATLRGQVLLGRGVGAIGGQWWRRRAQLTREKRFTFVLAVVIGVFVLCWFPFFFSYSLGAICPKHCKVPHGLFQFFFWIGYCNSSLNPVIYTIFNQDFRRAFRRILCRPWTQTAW

[18] = molecular target: T2, Sodium-dependent dopamine transporter (Homo sapiens, UniProt Q01959); assay: Displacement of [125I]RTI-55 from DAT at 10 uM
[19] = molecular target: T3, Growth hormone secretagogue receptor type 1 (Homo sapiens, UniProt Q92847); assay: Displacement of [125I]ghrelin from GHS receptor at 10 uM
[20] = molecular target: T2, Sodium-dependent dopamine transporter; assay: Displacement of [125I]RTI-55 from DAT
[21] = molecular target: T3, Growth hormone secretagogue receptor type 1; assay: Displacement of [125I]ghrelin from GHS receptor
[22] = molecular target: T4, 5-hydroxytryptamine receptor 1A (Homo sapiens) (UniProt P08908); assay: Activity at 5HT1A receptor
T4 sequence (whole entry): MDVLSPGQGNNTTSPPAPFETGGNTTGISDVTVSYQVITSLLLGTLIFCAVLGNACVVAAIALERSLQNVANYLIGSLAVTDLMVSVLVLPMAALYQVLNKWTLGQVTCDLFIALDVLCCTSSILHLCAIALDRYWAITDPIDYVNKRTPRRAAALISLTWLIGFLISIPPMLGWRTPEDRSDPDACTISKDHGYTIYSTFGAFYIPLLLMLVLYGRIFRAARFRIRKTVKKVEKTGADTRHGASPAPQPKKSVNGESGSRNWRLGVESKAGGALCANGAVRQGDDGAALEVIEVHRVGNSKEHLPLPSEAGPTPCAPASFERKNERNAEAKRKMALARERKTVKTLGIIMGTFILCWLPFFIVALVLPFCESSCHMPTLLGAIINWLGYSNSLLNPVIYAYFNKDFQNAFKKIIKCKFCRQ

[23] = molecular target: 5-hydroxytryptamine receptor 1B (Homo sapiens) (UniProt P28222); assay: Activity at 5HT1B receptor

| Structure (SMILES) | IC50 [1] [µM] | IC50 [2] [µM] | IC50 [3] [µM] | solubility [4] [µM] | CLint (Liver microsomes [5]) [µL/min/mg] | CLint (Liver microsomes [6]) [µL/min/mg] | further results |
| --- | --- | --- | --- | --- | --- | --- | --- |
| O=C(N[C@@H]1COc2cccc(-c3ccncc3)c2C1)c1ccc(OC(F)(F)F)cc1 | 1 | 3.98 | 2.51 | 2 (≈ 0.829 µg/mL) | 78 | – | – |
| O=C(N[C@@H]1COc2cccc(-c3cncnc3)c2C1)c1ccc(OCCC(F)(F)F)nc1 | – | 3.98 | – | 23 (≈ 10.2 µg/mL) | 318 | 38 | – |
| Cc1cc(-c2cccc3c2C[C@H](NC(=O)c2ccc(OCCOCC(F)(F)F)nc2)CO3)cnc1CO | 0.794 | 5.01 | – | 18 (≈ 9.32 µg/mL) | – | – | – |
| CN1CCN(c2cccc3c2C[C@H](NC(=O)c2ccc(OCC(F)(F)F)nc2)CO3)CC1 | 0.794 | 5.01 | 7.94 | 82 (≈ 36.9 µg/mL) | < 10 | < 10 | – |
| O=C(N[C@@H]1COc2cccc(-c3ccncc3)c2C1)c1ccc(OCC(F)(F)F)nc1 | – | 3.16 | 6.31 | 9 (≈ 3.86 µg/mL) | 59 | 77 | – |
| CN1CCN(c2cccc3c2C[C@H](NC(=O)c2ccc(OC(F)(F)F)cc2)CO3)CC1 | 2 | 2 | 7.94 | 27 (≈ 11.8 µg/mL) | 2.5 | 18 | – |
| O=C(N[C@@H]1COc2cccc(-c3ccc(CO)nc3)c2C1)c1ccc(OCC(F)(F)F)nc1 | 0.158 | 6.31 | 10 | 58 (≈ 26.6 µg/mL) | 10 | < 10 | Activity [7]: inactive; AUC/dose (Rattus norvegicus [8]): 0.4 kg·h/L; Vd [9]: 11 L/kg; half-life [10]: 3.8 h; clearance [11]: 42.2 mL/min/kg; AUC/dose (Rattus norvegicus [12]): 0.27 kg·h/L; Cmax [13]: 380 nM; Tmax [14]: 1.5 h; half-life [15]: 3.5 h; bioavailability [16]: 66.3%; inhibition [17]: 55%; inhibition [18]: 80%; inhibition [19]: 98%; IC50 [20]: 2 µM; IC50 [21]: 0.2 µM; Activity [22]: inactive; Activity [23]: inactive |
| Cc1nn(-c2ccccc2)nc1C(=O)N[C@@H]1COc2cccc(-c3ccncc3)c2C1 | – | > 31.6 | 3.98 | 2 (≈ 0.823 µg/mL) | – | – | – |
| O=C(N[C@@H]1COc2cccc(-c3cccnc3)c2C1)c1ccc(OCC(F)(F)F)nc1 | – | 3.16 | – | 29 (≈ 12.5 µg/mL) | 161 | 64 | – |
| CCCCOc1ccc(C(=O)N[C@@H]2COc3cccc(N4CCN(C)CC4)c3C2)cc1 | 1 | > 6.31 | 6.31 | 1 (≈ 0.424 µg/mL) | 361 | 82 | – |
| CN1CCN(c2cccc3c2C[C@H](NC(=O)c2ccc(OCCC(F)(F)F)nc2)CO3)CC1 | 0.631 | 5.01 | 12.6 | 379 (≈ 176 µg/mL) | < 10 | < 10 | – |
| CC(O)c1ccc(-c2cccc3c2C[C@H](NC(=O)c2ccc(OCCOCC(F)(F)F)nc2)CO3)cn1 (some centres not stated) | 0.794 | 10 | – | 18 (≈ 9.32 µg/mL) | 12 | < 10 | – |
| Cc1cnc(-c2cccc3c2C[C@H](NC(=O)c2ccc(COCC(F)(F)F)nc2)CO3)cn1 | 0.501 | 20 | – | 82 (≈ 37.6 µg/mL) | < 10 | < 10 | – |
| Cc1cnc(-c2cccc3c2C[C@H](NC(=O)c2ccc(OCC(F)(F)F)nc2)CO3)cn1 | 0.0794 | > 3.16 | > 31.6 | < 1 | 16 | < 10 | – |
| Cc1nn(-c2ccccc2)nc1C(=O)N[C@@H]1COc2cccc(N3CCN(C)CC3)c2C1 | 0.316 | 5.01 | 7.94 | 211 (≈ 91.3 µg/mL) | 14 | 4 | Activity [7]: Active |
| COCCn1nc(C)c(C(=O)N[C@@H]2COc3cccc(-c4ccncc4)c3C2)n1 | 25.1 | > 31.6 | – | 306 (≈ 120 µg/mL) | – | – | – |
| COc1ncc(-c2cccc3c2C[C@H](NC(=O)c2ccc(OCC(F)(F)F)nc2)CO3)cn1 | – | 6.31 | – | < 1 | < 10 | < 10 | – |
| O=C(N[C@@H]1COc2cccc(-c3ccnc(CO)c3)c2C1)c1ccc(OCC(F)(F)F)nc1 | 0.501 | 6.31 | – | 17 (≈ 7.81 µg/mL) | 15 | < 10 | Activity [7]: inactive |
| O=C(N[C@@H]1COc2cccc(-c3ccc(CO)nc3)c2C1)c1ccc(OCCOCC(F)(F)F)nc1 | 0.158 | 7.94 | 15.8 | 54 (≈ 27.2 µg/mL) | 11 | < 10 | – |
| Cc1nn(CC(C)C)nc1C(=O)N[C@@H]1COc2cccc(-c3cccnc3)c2C1 | – | > 31.6 | – | 393 (≈ 154 µg/mL) | – | – | – |
| COc1cnc(-c2cccc3c2C[C@@H](NC(=O)c2ccc(COCC(F)(F)F)nc2)CO3)cn1 | > 10 | – | – | – | 16 | 21 | – |
| O=C(N[C@@H]1COc2cccc(-c3cccnc3)c2C1)c1ccc(OC(F)(F)F)cc1 | – | 3.16 | – | 5 (≈ 2.07 µg/mL) | – | – | – |
| Cc1ccc(-n2nc(C)c(C(=O)N[C@@H]3COc4cccc(N5CCN(C)CC5)c4C3)n2)c(C)c1 | 0.158 | 2.51 | – | 4 (≈ 1.84 µg/mL) | – | 9 | CLH (Liver microsomes [5]): Stable |
| COCCn1nc(C)c(C(=O)N[C@@H]2COc3cccc(-c4cccnc4)c3C2)n1 | – | > 31.6 | – | 396 (≈ 156 µg/mL) | – | – | – |
| COc1cnc(-c2cccc3c2C[C@H](NC(=O)c2ccc(OCC(F)(F)F)nc2)CO3)cn1 | 0.126 | > 25.1 | > 31.6 | < 1 | 14 | 14 | – |
| COc1ncc(-c2cccc3c2C[C@H](NC(=O)c2ccc(OCC(F)(F)F)nc2)CO3)cc1F | – | 3.98 | – | 1.1 (≈ 0.525 µg/mL) | 19 | 10 | – |
| COc1ncc(-c2cccc3c2C[C@H](NC(=O)c2ccc(COCC(F)(F)F)nc2)CO3)cn1 | 0.251 | 10 | 15.8 | 145 (≈ 68.8 µg/mL) | < 10 | < 10 | – |
| COc1ncc(-c2cccc3c2C[C@H](NC(=O)c2ccc(OCCC(F)(F)F)nc2)CO3)cn1 | – | 3.98 | – | 3 (≈ 1.42 µg/mL) | < 10 | < 10 | – |
| Cc1ncc(-c2cccc3c2C[C@H](NC(=O)c2ccc(OCC(F)(F)F)nc2)CO3)cn1 | – | 5.01 | 10 | 6.5 (≈ 2.89 µg/mL) | < 10 | < 10 | – |
